Reference: article PMC8484140 (Targeted Oncology, 2021)
“Also recorded” adds a separate entry of the source.

Columns and labels:
[1] = Safety evaluation; type: in vivo, human
[2] = type: in vivo, human
[3] = tested on: HR+/HER2− advanced breast cancer; assay: Efficacy by RECIST 1.1, Stage I/II patients; type: in vivo, human; conditions: for Clinical response: CR (number of patients) / Clinical response: PD (number of patients) / Clinical response: PR (number of patients) / Clinical response: SD (number of patients): with exemestane in Stage II
[4] = tested on: HR+/HER2− advanced breast cancer; assay: Efficacy by RECIST 1.1, additional 21 patients; type: in vivo, human
Procedure, shortened: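 Additional cohort of 21 postmenopausal women aged ≤65 years. All had ER- and/or PR-positive (>1%) disease, ECOG 0–1 and progression after letrozole/anastrozole, with no prior HDAC inhibitor. […] Response was assessed by RECIST 1.1, with CR/PR confirmed at least 4 weeks after the initial response.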

[5] = Plasma pharmacokinetics of entinostat; type: in vivo, human
[6] = tested on: estrogen receptor-positive advanced breast cancer; conditions: entinostat plus exemestane; prolonged from 19.8; cited from earlier work
[7] = Stage II, 3 mg/week + exemestane 25 mg/day, n=2
[8] = Stage II, 5 mg/week + exemestane 25 mg/day, n=14
[9] = additional 21 patients, entinostat 5 mg/week + exemestane 25 mg/day
[10] = female, human, plasma, po, 3 mg
[11] = female, human, plasma, po, 3 mg/week
[12] = female, human, plasma, po, 5 mg
[13] = female, human, plasma, po, 5 mg/week
[14] = female, human, plasma, po, 7 mg
[15] = female, human, plasma, po, 7 mg/week

For `Nc1ccccc1NC(=O)c1ccc(CNC(=O)OCc2cccnc2)cc1` [Entinostat], the “Tolerability of entinostat in combination with exemestane” value ([1]; Chinese patients) was “well tolerated”, the “AKP elevation, entinostat-related AE of all grades” value [1, 7] was 0 No. (%) and the “ALT elevation, entinostat-related AE of all grades” value [1, 7] was 0 No. (%). For the same compound, the “AST elevation, entinostat-related AE of all grades” value [1, 7] was 0 No. (%), the “Abdominal pain, entinostat-related AE of all grades” value [1, 7] was 0 No. (%) and the “Anemia, entinostat-related AE of all grades” value [1, 7] was 0 No. (%). For the same compound, the “Back pain, entinostat-related AE of all grades” value [1, 7] was 0 No. (%), the “Chest pain, entinostat-related AE of all grades” value [1, 7] was 0 No. (%) and the “Creatine increase, entinostat-related AE of all grades” value [1, 7] was 0 No. (%). The “Creatinine phosphokinase increase, entinostat-related AE of all grades” value [1, 7] was 0 No. (%), the “Debilitation, entinostat-related AE of all grades” value [1, 7] was 0 No. (%) and the “Diarrhea, entinostat-related AE of all grades” value [1, 7] was 0 No. (%). For the same compound, the “Fatigue, entinostat-related AE of all grades” value [1, 7] was 0 No. (%), the “Flatulence, entinostat-related AE of all grades” value [1, 7] was 0 No. (%) and the “Headache, entinostat-related AE of all grades” value [1, 7] was 0 No. (%). For the same compound, the “Hypoalbuminemia, entinostat-related AE of all grades” value [1, 7] was 0 No. (%), the “Hypocalcemia, entinostat-related AE of all grades” value [1, 7] was 0 No. (%) and the “Hypokalemia, entinostat-related AE of all grades” value [1, 7] was 0 No. (%). The “Hypoproteinemia, entinostat-related AE of all grades” value [1, 7] was 0 No. (%), the “LDH increase, entinostat-related AE of all grades” value [1, 7] was 0 No. (%) and the “Leukopenia, entinostat-related AE of all grades” value [1, 7] was 0 No. (%). For the same compound, the “Limb pain, entinostat-related AE of all grades” value [1, 7] was 0 No. (%), the “Nausea, entinostat-related AE of all grades” value [1, 7] was 0 No. (%) and the “Neutropenia, entinostat-related AE of all grades” value [1, 7] was 2 (100) No. (%). The “Palpitation, entinostat-related AE of all grades” value [1, 7] was 0 No. (%), the “Serum Ca^2+ decrease, entinostat-related AE of all grades” value [1, 7] was 0 No. (%) and the “Serum Na+ decrease, entinostat-related AE of all grades” value [1, 7] was 0 No. (%). The “Serum albumin decrease, entinostat-related AE of all grades” value [1, 7] was 0 No. (%), the “Serum phosphate decrease, entinostat-related AE of all grades” value [1, 7] was 0 No. (%) and the “Serum urea increase, entinostat-related AE of all grades” value [1, 7] was 0 No. (%). The “Thrombocytopenia, entinostat-related AE of all grades” value [1, 7] was 0 No. (%), the “Γ-GT elevation, entinostat-related AE of all grades” value [1, 7] was 0 No. (%) and the “α-HBDH elevation, entinostat-related AE of all grades” value [1, 7] was 0 No. (%). The “Grade 3 AE” value ([1]; Stage II, 3 mg/week group + exemestane) was “no grade 3 AE occurred”, the “CTCAE grade 3 arrhythmia requiring medical care” value ([1]; Stage II, 5 mg entinostat group, 1/14) was 7.1% and the “AKP elevation, entinostat-related AE of all grades” value [1, 8] was 4 (28.6) No. (%). The “ALT elevation, entinostat-related AE of all grades” value [1, 8] was 0 No. (%), the “AST elevation, entinostat-related AE of all grades” value [1, 8] was 2 (14.3) No. (%) and the “Abdominal pain, entinostat-related AE of all grades” value [1, 8] was 0 No. (%). For the same compound, the “Anemia, entinostat-related AE of all grades” value [1, 8] was 5 (35.7) No. (%), the “Back pain, entinostat-related AE of all grades” value [1, 8] was 0 No. (%) and the “Chest pain, entinostat-related AE of all grades” value [1, 8] was 0 No. (%). The “Creatine increase, entinostat-related AE of all grades” value [1, 8] was 4 (28.6) No. (%), the “Creatinine phosphokinase increase, entinostat-related AE of all grades” value [1, 8] was 6 (42.9) No. (%) and the “Debilitation, entinostat-related AE of all grades” value [1, 8] was 0 No. (%). The “Diarrhea, entinostat-related AE of all grades” value [1, 8] was 3 (21.4) No. (%), the “Fatigue, entinostat-related AE of all grades” value [1, 8] was 0 No. (%) and the “Flatulence, entinostat-related AE of all grades” value [1, 8] was 0 No. (%). The “Headache, entinostat-related AE of all grades” value [1, 8] was 0 No. (%), the “Hypoalbuminemia, entinostat-related AE of all grades” value [1, 8] was 3 (21.4) No. (%) and the “Hypocalcemia, entinostat-related AE of all grades” value [1, 8] was 2 (14.3) No. (%). The “Hypokalemia, entinostat-related AE of all grades” value [1, 8] was 2 (14.3) No. (%), the “Hypoproteinemia, entinostat-related AE of all grades” value [1, 8] was 3 (21.4) No. (%) and the “LDH increase, entinostat-related AE of all grades” value [1, 8] was 2 (14.3) No. (%). For the same compound, the “Leukopenia, entinostat-related AE of all grades” value [1, 8] was 10 (71.4) No. (%), the “Limb pain, entinostat-related AE of all grades” value [1, 8] was 2 (14.3) No. (%) and the “Nausea, entinostat-related AE of all grades” value [1, 8] was 0 No. (%). For the same compound, the “Neutropenia, entinostat-related AE of all grades” value [1, 8] was 10 (71.4) No. (%), the “Palpitation, entinostat-related AE of all grades” value [1, 8] was 0 No. (%) and the “Serum Ca^2+ decrease, entinostat-related AE of all grades” value [1, 8] was 2 (14.3) No. (%). For the same compound, the “Serum Na+ decrease, entinostat-related AE of all grades” value [1, 8] was 2 (14.3) No. (%), the “Serum albumin decrease, entinostat-related AE of all grades” value [1, 8] was 2 (14.3) No. (%) and the “Serum phosphate decrease, entinostat-related AE of all grades” value [1, 8] was 7 (50) No. (%). For the same compound, the “Serum urea increase, entinostat-related AE of all grades” value [1, 8] was 2 (14.3) No. (%), the “Thrombocytopenia, entinostat-related AE of all grades” value [1, 8] was 6 (42.9) No. (%) and the “Γ-GT elevation, entinostat-related AE of all grades” value [1, 8] was 3 (21.4) No. (%). The “α-HBDH elevation, entinostat-related AE of all grades” value [1, 8] was 2 (14.3) No. (%), the “Number of CTCAE grade ≥ 3 AEs” value ([1]; Stage II, 5 mg/week group + exemestane) was 38 and the “Grade 3/4 anemia” value [2, 9] was 9.5%. For the same compound, the “Grade 3/4 fatigue” value [2, 9] was 9.5%, the “Grade 3/4 neutropenia” value [2, 9] was 38% and the “Grade 3/4 thrombocytopenia” value [2, 9] was 9.5%. The “Occurrence rate of thrombocytopenia” value ([2]; entinostat in combination with exemestane, as quoted in Discussion) was 10%, the “Clinical response: CR (number of patients)” value (from here on “Clinical response: CR”) ([3]; 3 mg (n = 2)) was 0 and the “Clinical response: PD (number of patients)” value (“Clinical response: PD” below) ([3]; 3 mg (n = 2)) was 1. For the same compound, the “Clinical response: PR (number of patients)” value (shortened to “Clinical response: PR”) ([3]; 3 mg (n = 2)) was 0, the “Clinical response: SD (number of patients)” value (“Clinical response: SD” for short) ([3]; 3 mg (n = 2)) was 1 and the “Clinical response: CR” value ([3]; 5 mg (n = 9)) was 0. The “Clinical response: PD” value ([3]; 5 mg (n = 9)) was 6, the “Clinical response: PR” value ([3]; 5 mg (n = 9)) was 2 and the “Clinical response: SD” value ([3]; 5 mg (n = 9)) was 1. The PFS ([3]; 5 mg group, from first dose of entinostat, 95% CI: 78–201) was 85.5 days, the “Clinical response: CR” value ([3]; 7 mg→5 mg (n = 3)) was 0 and the “Clinical response: PD” value ([3]; 7 mg→5 mg (n = 3)) was 2. For the same compound, the “Clinical response: PR” value ([3]; 7 mg→5 mg (n = 3)) was 0, the “Clinical response: SD” value ([3]; 7 mg→5 mg (n = 3)) was 1 and the “Overall response rate (ORR, CR+PR)” value ([3]; 14 evaluated patients, 2/14) was 14.3%. The “Patients achieving CR” value ([3]; 14 evaluated patients, all cohorts) was “none”, the “Patients with stable disease” value ([3]; 14 evaluated patients, all three treatment groups) was “Three” and the “Patients with PD” value ([3]; 14 evaluated patients, three groups) was “Nine”. For the same compound, the “Patients with stable disease (> 12 weeks)” value ([3]; extended treatment stage, entinostat 3 or 5 mg/week + exemestane 25 mg/day) was “three”, the “ORR (CR+PR)” value ([4]; 21 patients, entinostat 5 mg + exemestane 25 mg, 95% CI: 1.17–30.38) was 9.52% and the “Clinical benefit rate (CBR, CR+PR+SD over 24 weeks)” value ([4]; 21 patients, entinostat 5 mg + exemestane 25 mg, 95% CI: 21.82–65.98) was 42.86%. The Median progression-free survival [4, 9] was 9.41 months, the “Dose dependence of exposure (Cmax, AUC)” value ([5]; 3–7 mg) was “increased dose proportionally; also recorded: linear relationship between AUC0-168 and entinostat dose” and the Tmax ([5]; Day 22, 5 mg/week oral, N=12, median (Min., Max.)) was 0.50 (0.25, 8.00) h. It also gave a Tmax ([5]; female, human, plasma, oral) of roughly 0.5 h, a half-life ([5]; female, human, plasma, oral) of 38.3 to 65.3 h and an AUC(0-inf) [5, 10] of 572 ± 122 ng·h/mL. It also gave a Cmax [5, 10] of 49.2 ± 8.38 ng/mL, a half-life [5, 10] of 38.3 h and an AUC(0-inf) [5, 11] of 609 ± 44.3 ng·h/mL. It also gave a Cmax [5, 11] of 55.7 ± 38.2 ng/mL, a Tmax [5, 11] of 0.47 h and a half-life [5, 11] of 65.3 h. For the same compound, the AUC(0-inf) [5, 12] was 1070 ± 364 ng·h/mL, the Cmax [5, 12] was 101 ± 62.1 ng/mL and the half-life [5, 12] was 51.7 h. The AUC(0-inf) [5, 13] was 1310 ± 349 ng·h/mL, the Cmax [5, 13] was 107 ± 63.2 ng/mL and the half-life [5, 13] was 61.9 h. It also gave an AUC(0-inf) [5, 14] of 1380 ± 206 ng·h/mL, a Cmax [5, 14] of 154 ± 39.2 ng/mL and a Tmax [5, 14] of 0.55 h. For the same compound, the half-life [5, 14] was 48.1 h, the AUC(0-inf) [5, 15] was 1650 ± 452 ng·h/mL and the Cmax [5, 15] was 122 ± 76.1 ng/mL. For the same compound, the half-life [5, 15] was 56.2 h and the “Overall survival (OS)” value [6] was 28.1 months.
